Assay results from ChEMBL document CHEMBL4513216, “Probing the Open Global Health Chemical Diversity Library for Multistage-Active Starting Points for Next-Generation Antimalarials” (ACS Infect Dis, 2020).

Assay: Toxicity liver stage against HepG2, at 10uM
Assay type: cell-based
Design: test concentration 10 uM, cell line HepG2-A16-CD81EGFP
Details: human, HepG2-A16-CD81EGFP cells; read-out: INHIBITION
Outline: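 Uninfected HepG2-A16-CD81EGFP cells, 3 × 10^3 per well, 1536-well, plated on prespotted compound at 10 μM final, parasite-free screening media added to match infected plates; puromycin 10 μM positive, DMSO 0.5% negative; run in parallel with 48 h PbLuc assay at 37 °C, 5% CO2; viability by CellTiter-Glo luminescence, normalized to controls.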

| Compound | cytotoxicity at 10 µM [%] |
| --- | --- |
| O=C1[C@@H]2CCN(Cc3ccc(F)cc3)C[C@@H]2OCCN1c1cccnc1 | 8.82 |
| NC(=O)N1CC(OCc2cccc3ccccc23)C1 | -0.396 |
| CN(C(=O)Nc1ccncc1)C1CCN(c2ccccc2)C1=O (stereo not given) | -10.1 |
| CNC(=O)c1noc(Cn2ncc3ccccc3c2=O)n1 | -5.35 |
| CCOCc1nc(-c2ccc(F)cc2Cl)n(C2CCN(C)CC2)n1 | 0.0453 |
| COC(=O)[C@H]1CN(C(C)=O)CCN1C(C)=O | -3.31 |
| O=C(c1c[nH]cn1)N1CCC(n2cc(-c3ccsc3)nn2)CC1 | -14.3 |
| O=C(Cn1ccnc1)N1C[C@@H]2CC[C@H](Oc3ccc(Cl)cc3)[C@@H]2C1 | -3.8 |
| O=C(CSc1nnc[nH]1)NCc1sccc1Br | 0.388 |
| O=C(CO)N1CC2(CCN(c3ccccc3)C2)C1 | 8.98 |
| Cc1ccc(CN2C[C@@H]3[C@@H](C(=O)N4CCCC4)CCS(=O)(=O)[C@@H]3C2)cc1 | 0.411 |
| CNc1nc2c(s1)C(=O)CN(C(=O)[C@@H](N)Cc1cccc(OC)c1)C2 | -4.08 |
| CCc1[nH]c2c(CNc3cncc(C(=O)N(C)C)n3)cc(C)cc2c1C | -10.2 |
| COc1ccccc1C1(CNc2nnc(C)c(C)c2C#N)CCCC1 | 34.4 |
| Cc1cc(CC(C)NC2CCSCC2)[nH]n1 (stereo not given) | 1.08 |
| O=C(NCCc1ccn(-c2ccccc2)n1)N1CCCC(CO)C1 (stereo not given) | -23.1 |
| CC(C)(C)CCN1CCN(Cn2nccc2-c2cccnc2)CC1 | 23.2 |
| O=C(CSc1ccccn1)N1C[C@@H]2CC[C@H]1CN(Cc1cscn1)C2 | 1.93 |
| CN(CCS(C)(=O)=O)C1CCCN(Cc2noc(C3CC3)n2)C1 (stereo not given) | 14.6 |
| NCc1n[nH]c(-c2cccc(F)c2)n1 | -167 |
| COc1cc(-c2nc3c([nH]2)CCCNC3=O)ccc1O | 16.9 |
| N#Cc1ccc(N2CCCN(CC(=O)N3CCNC(=O)C3)CC2)cc1 | 5.27 |

| Compound | cytotoxicity at 10 µM [%] |
| --- | --- |
| Cc1cccc(CN2CC[C@@H]3[C@@H]2CCN3C(=O)c2ccno2)n1 | -18.2 |
| CCCc1nc(N2CCC(CCO)CC2)c2cnn(C)c2n1 | 2.28 |
| CS(=O)(=O)N[C@H]1CN(C(=O)c2cscn2)[C@@H]2CCCO[C@H]12 | -84.6 |
| COCC(=O)N1CCC2(CC1)c1ccccc1[C@@H](N1CCSCC1)[C@@H]2O | 4.58 |
| O=C(NCc1ccncc1)Nc1cc(C(F)(F)F)c[nH]c1=O | -9.86 |
| Cc1ccn2c(F)c(C(=O)N3CCC4(CCC(=O)N(C)C4)CC3)nc2c1 | 5.96 |
| OCC1CCCCN1c1ccc(-c2nc(-c3ccccc3F)no2)cn1 (stereo not given) | 51.2 |
| CCc1c(C)sc2nc3n(CCN4CCOCC4)nc(SC)n3c(=O)c12 | 1.09 |
| Nc1ncccc1C(=O)NCc1cccc(Br)c1 | 42.6 |
| COc1ccc(OC)c(S(=O)(=O)NCC2(OC)CCSC2)c1 (stereo not given) | -12.8 |
| NC(=O)c1c(NC(=O)CCCC(=O)O)sc2c1CCc1ccccc1-2 | -1.25 |
| COCCN1CCN(CC(C)(O)c2cccc(C(F)(F)F)c2)CC1 (stereo not given) | -24.2 |
| CNC(=O)c1cc2c(nc1NCC(C)C)CCN(S(=O)(=O)C1CC1)CC2 | -4.88 |
| CC(C)NC(=O)N1CCN(CC2CC2)CC2(CNC(=O)C2)C1 (stereo not given) | 2.52 |
| Cc1ccc(C(=O)N2CCCCC2CN(C)C)cc1 (stereo not given) | -9.98 |
| CC(=O)N(Cc1ncc(C)o1)C1CCN(Cc2ccccc2C#N)C1 (stereo not given) | -15.5 |
| COc1ccc(CN2CCC3(CC2)CC(CC(=O)NC(C)C)CO3)cc1 (stereo not given) | -1.27 |
| CSCc1noc(CN2CC(Cc3ccccc3)CC2=O)n1 (stereo not given) | -0.404 |
| CCOC(=O)c1n[nH]cc1-c1cncn1CCn1nc(C)c(Cl)c1C | -15.1 |
| CC1CCN(c2ncc(C#N)c(N)n2)CC1 | 15.5 |
| CC(C)CN1CCC(NC(=O)NCCC(=O)NCc2ccccc2)CC1 | 1.64 |
| COc1c(CNCc2ccnc(N3CCCC3)c2)c(C)nn1C | 4.31 |

| Compound | cytotoxicity at 10 µM [%] |
| --- | --- |
| CCC(C(=O)NCC1CCN(c2ccncc2)CC1)N(C)C (stereo not given) | 15 |
| CN(Cc1nc2ccccc2o1)C1CCCN(c2cccnn2)C1 (stereo not given) | -9.43 |
| O=C(CN1CCN(c2ccccc2F)CC1)Nc1ccc(Cl)cn1 | 4.04 |
| Cc1nc(-c2ccccc2C(=O)O)cc(C2CCN(C(C)C)C2)n1 (stereo not given) | -13.1 |
| CS(=O)(=O)c1ccc(CN2CCCCC2c2ccc(F)cc2)cc1 (stereo not given) | 6.04 |
| O=C(c1c[nH]cn1)N1CCCn2c(CN3CCCCC3)nnc2C1 | -3.03 |
| NC(=O)c1ccc(N2CCCCC2)c(NC(=O)c2ccc(F)cc2Cl)c1 | -4.2 |
| Cn1cc(CN2CCC(CCC(=O)Nc3ccccc3Cl)CC2)cn1 | -2.98 |
| CCn1ccnc1CN1CCN(Cc2ccc(C#N)cc2)CC1 | -9.62 |
| Cc1cc(=O)n(CCNS(=O)(=O)c2ccc(F)c(Cl)c2)cn1 | 1.18 |
| CCS(=O)(=O)N1CCC2(CC1)CN(c1cccnc1)C(=O)CO2 | -109 |
| CCN(Cc1cccnc1)CC1(C)Cc2c(N)nc(N)nc2O1 (stereo not given) | 0.705 |
| c1ccc2sc(N3CCCC4(CCOC4)C3)nc2c1 (stereo not given) | -5.08 |
| O=C(CC1CCCC1)N1CCC(c2noc(-c3ccccn3)n2)CC1 | 5.05 |
| CC(C)(C)c1ccc(OCc2nc3c(c(=O)[nH]2)CCNC3)cc1 | 5.11 |
| CN(CC1(O)CCCN(c2ccccn2)C1)C(=O)CC1CCOCC1 (stereo not given) | -5.44 |
| CC1CCC(NS(=O)(=O)CC(=O)NCC2CCC2)CC1 (stereo not given) | -3.17 |
| Cc1ccc(-c2nc(CCNC(=O)C3CC(=O)N(C)C3)cs2)cc1 (stereo not given) | -5.54 |
| COCCN1CCC(CNC(=O)C2(C#N)CCCC2)CC1 | 6.93 |
| CNC(=O)c1nc(COc2ccc3c(c2)OCO3)no1 | 2.03 |
| Cc1[nH]ccc1C(=O)N1CCCN1C(=O)OC(C)(C)C | -6.49 |
| CN1CCCC1CNC(=O)c1nnn(-c2ccc(F)cc2)c1C1CC1 (stereo not given) | -15.9 |

| Compound | cytotoxicity at 10 µM [%] |
| --- | --- |
| O=c1c2cccnc2cnn1CC(O)c1cccc(Cl)c1 (stereo not given) | -10.2 |
| Cc1noc([C@@H]2C[C@H](NC(=O)Nc3ccccc3)CN2C)n1 | -1.89 |
| CC(C)(C)c1ccc(C(=O)NCCCNC(=O)c2cnccn2)cc1 | 6.58 |
| Cc1ccc2c(c1)[C@@H](CC(=O)N1CCOCC1)CCO2 | 8.24 |
| CCC(=O)N1CCCCC[C@@H]2[C@@H]1[C@H](c1cccc(F)c1)CN2C | 8.63 |
| COc1cccc2c1OCC(CNC(=O)CSc1nc(N)n[nH]1)C2 (stereo not given) | 0.712 |
| Cn1nc(C(=O)NC2CC2)cc1NC(=O)C1CC1 | -4.02 |
| Cc1nc(NC(=O)C(C)n2ncc(Br)c2C)sc1C (stereo not given) | 10.3 |
| COCC1CN(CC2CC2)Cc2nn(CC3CC3)cc21 (stereo not given) | -71.4 |
| O=S(=O)(CCCn1cncn1)Cc1cccc(F)c1 | 2.31 |
| CN(Cc1cnn(C)c1)S(=O)(=O)N1CCCCC1 | -3.38 |
| Cc1ccccc1CC(C)(C)NC(=O)c1cccc(OCC(N)=O)c1 | 2.93 |
| CC(C)CN1CCCn2nc(CNC(=O)Cc3cccc(O)c3)cc2C1 | 4.69 |
| COc1cccc(CCC(=O)N2CCN(CC(C)(C)O)CC2)c1 | -8.39 |
| O=C(CC1CC1)N1CCc2ncc(Cn3cncn3)n2CC1 | -71.6 |
| COCCN(Cc1cnn(C)c1)C(=O)C1CCN(C2CCCCC2)CC1 | 12.6 |
| COc1c(C2CCCN2C(=O)c2c(C)noc2C(C)C)c(C)nn1C (stereo not given) | 8.88 |
| CC(C)CN1CCC2(COCc3cnc(-c4ccccc4)nc32)C1 (stereo not given) | -103 |
| O=C(c1cn(CCN2CCCCC2)nn1)N1CCCO1 | 5.87 |
| CN(C)[C@@H]1CCN(c2ncccn2)[C@H]1Cc1ccncc1 | -17.9 |
| Cc1cc(C)n2nc(C(=O)N3CCCC4(CCOC4)C3)cc2n1 (stereo not given) | 7.73 |
| Cc1ncsc1C(=O)NCCc1cccs1 | -15.3 |

| Compound | cytotoxicity at 10 µM [%] |
| --- | --- |
| CC(C)(Oc1ccc(C(N)=O)cc1)C(=O)N(CCC#N)C1CC1 | 1.58 |
| COc1ccc(C2CCCN2C(=O)c2csc(NC(C)=O)n2)cc1 (stereo not given) | -5.82 |
| CC(C)c1nccc(-c2nccn2CCS(C)(=O)=O)n1 | 4.68 |
| Cc1ccc(-n2c(COC(C)C)n[nH]c2=O)cc1 | 9.47 |
| O=c1[nH]c(N2CCCCC2)nc2nccc(-c3ccc4c(c3)OCO4)c12 | 9.54 |
| NC(=O)N1CCC2(CCN(Cc3cccc(F)c3)CC2)CC1 | -10.1 |
| Cn1cc(C(=O)NCC2CCN(C(=O)NC3CCCCC3)CC2)cn1 | -4.92 |
| CCO[C@H]1CN(C(=O)c2ccnnc2)[C@@H]2COC[C@H]12 | 0.403 |
| NC(=O)COc1cccc(Cn2cccn2)c1 | -1.13 |
| CC1CN(Cc2cccc(C#N)c2)CCN1c1ccc2nncn2n1 (stereo not given) | 9.56 |
| CCOC(=O)N(C)C1CCN(Cc2cnc3ccccn23)CC1 | 18.1 |
| Cc1nc(-c2ccc(CNS(=O)(=O)N(C)C)cc2)ccc1C(N)=O | -8.53 |
| COCc1ncn2c1CN(S(=O)(=O)c1cccc(F)c1)CC2 | 4.06 |
| Cc1cccnc1CN1CC[C@@](C)(O)[C@H](Oc2ccccc2)C1 | -9.11 |
| CN(C)C(=O)N1CCN(C(=O)CCc2ccccc2)[C@H]2CS(=O)(=O)C[C@H]21 | -17.1 |
| COCCc1noc(CN2C(=O)OC[C@@H]2C(C)C)n1 | -8.93 |
| O=C(O)c1ccc(S(=O)(=O)Nc2ccc(Cl)c(F)c2)c(F)c1 | -14.3 |
| Cc1nc(COC[C@@H]2CCC[C@@]23CNCCO3)cs1 | 3.29 |
| Cc1nc(CN2CCCN(CCOc3cccc(C#N)c3)CC2)no1 | -5.85 |
| O=C(CO)N1CCCC(N2CCN(c3ccccc3F)CC2)C1 (stereo not given) | -49.1 |
| CC(C)c1cc(C(=O)N(c2ccc(F)cn2)C2CCOCC2)nn1C | -4.65 |
| CCOc1ncccc1C(=O)N1CCCC1Cn1nc(C)cc1C (stereo not given) | -4.45 |
